Assay results taken from ChEMBL document CHEMBL4627291, “A bicyclic pentapeptide-based highly potent and selective pan-SIRT1/2/3 inhibitor harboring Nε-thioacetyl-lysine” (Bioorg Med Chem, 2020).

How the values were obtained:
[1] = target: T1, NAD-dependent protein deacetylase sirtuin-1 (Homo sapiens, UniProt Q96EB6); test: Inhibition of His6/GST-tagged human SIRT1 deacetylation activity using SIRT1 acetyl-lysine as substrate in presence of beta-NAD+ after 10 mins by reversed-phase HPLC analysis
T1 sequence (Q96EB6 whole entry): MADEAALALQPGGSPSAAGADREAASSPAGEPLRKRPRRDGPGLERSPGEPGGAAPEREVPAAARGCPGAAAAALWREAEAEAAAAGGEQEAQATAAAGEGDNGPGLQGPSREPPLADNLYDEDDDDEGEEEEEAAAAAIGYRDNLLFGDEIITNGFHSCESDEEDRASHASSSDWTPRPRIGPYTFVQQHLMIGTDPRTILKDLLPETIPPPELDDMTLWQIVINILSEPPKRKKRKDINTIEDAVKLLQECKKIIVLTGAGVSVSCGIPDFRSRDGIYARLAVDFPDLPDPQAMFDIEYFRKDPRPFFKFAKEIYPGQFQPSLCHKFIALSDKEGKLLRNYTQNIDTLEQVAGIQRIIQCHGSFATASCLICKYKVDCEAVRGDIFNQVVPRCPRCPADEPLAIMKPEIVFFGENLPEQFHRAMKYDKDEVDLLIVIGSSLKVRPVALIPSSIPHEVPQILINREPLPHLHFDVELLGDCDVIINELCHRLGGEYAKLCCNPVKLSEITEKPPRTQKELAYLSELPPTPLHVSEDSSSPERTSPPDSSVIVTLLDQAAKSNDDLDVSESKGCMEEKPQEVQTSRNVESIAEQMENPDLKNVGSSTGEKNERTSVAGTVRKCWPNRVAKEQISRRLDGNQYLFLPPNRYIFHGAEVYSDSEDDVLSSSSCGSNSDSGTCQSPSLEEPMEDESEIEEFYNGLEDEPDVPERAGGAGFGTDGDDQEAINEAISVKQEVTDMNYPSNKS
Summary of the method: (§1)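 Buffer: 50 mM Hepes pH 8.0, 137 mM NaCl, 2.7 mM KCl, 1 mM MgCl₂, 1 mM DTT, 0.5 mM β-NAD⁺, p53 380-384 K382-acetyl pentapeptide. SIRT1 runs use 0.3 mM peptide, 320 nM His₆- or GST-SIRT1, 10 min. SIRT2 runs use 0.39 mM peptide, 309 nM His₆-SIRT2, 12 min. Reactions run at 37 °C, quenched with HCl/acetic acid, read by C18 HPLC at 214 nm, turnover <10%. IC50 from Dixon plots.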

[2] = target: T2, NAD-dependent protein deacetylase sirtuin-2 (Homo sapiens, UniProt Q8IXJ6); test: Inhibition of His6-tagged human SIRT2 deacetylation activity using SIRT1 acetyl-lysine as substrate in presence of beta-NAD+ after 12 mins by reversed-phase HPLC analysis; summary of the method: as §1
T2 sequence (Q8IXJ6 whole entry): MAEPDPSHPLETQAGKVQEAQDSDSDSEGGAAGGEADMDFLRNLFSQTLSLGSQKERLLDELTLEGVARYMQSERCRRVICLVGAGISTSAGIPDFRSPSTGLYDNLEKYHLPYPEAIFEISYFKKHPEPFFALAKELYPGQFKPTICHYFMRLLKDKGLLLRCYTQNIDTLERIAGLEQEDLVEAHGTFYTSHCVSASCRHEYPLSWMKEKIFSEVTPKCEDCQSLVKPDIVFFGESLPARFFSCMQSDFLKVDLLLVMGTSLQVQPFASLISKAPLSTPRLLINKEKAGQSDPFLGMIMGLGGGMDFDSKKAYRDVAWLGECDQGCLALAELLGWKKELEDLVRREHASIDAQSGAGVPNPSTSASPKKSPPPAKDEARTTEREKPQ

[3] = target: T3, NAD-dependent protein deacetylase sirtuin-3, mitochondrial (Homo sapiens, UniProt Q9NTG7); test: Inhibition of His6-tagged human SIRT3 deacetylation activity using SIRT3 acetyl-lysine as substrate substrate in presence of beta-NAD+ after 10 mins by reversed-phase HPLC analysis
T3 sequence (Q9NTG7 whole entry): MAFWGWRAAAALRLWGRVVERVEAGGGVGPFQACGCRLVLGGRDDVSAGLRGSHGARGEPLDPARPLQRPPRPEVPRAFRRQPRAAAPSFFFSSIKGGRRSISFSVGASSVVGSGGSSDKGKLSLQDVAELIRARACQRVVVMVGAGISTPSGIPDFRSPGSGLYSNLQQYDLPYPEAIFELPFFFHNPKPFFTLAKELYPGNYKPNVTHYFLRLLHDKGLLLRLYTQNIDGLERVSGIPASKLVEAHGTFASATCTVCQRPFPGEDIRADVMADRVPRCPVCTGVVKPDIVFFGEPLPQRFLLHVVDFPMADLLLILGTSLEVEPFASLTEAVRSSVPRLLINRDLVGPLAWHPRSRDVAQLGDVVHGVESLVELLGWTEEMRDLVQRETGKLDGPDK

[4] = target: NAD-dependent protein deacylase sirtuin-5, mitochondrial (Homo sapiens, UniProt Q9NXA8); test: Inhibition of His6-tagged human SIRT5 desuccinylation activity using succinyl-lysine as substrate in presence of beta-NAD+ after 5 mins by reversed-phase HPLC analysis; details: in the assay text read “GST-tagged” for “His6-tagged”
Sequence of NAD-dependent protein deacylase sirtuin-5, mitochondrial (Q9NXA8 whole entry): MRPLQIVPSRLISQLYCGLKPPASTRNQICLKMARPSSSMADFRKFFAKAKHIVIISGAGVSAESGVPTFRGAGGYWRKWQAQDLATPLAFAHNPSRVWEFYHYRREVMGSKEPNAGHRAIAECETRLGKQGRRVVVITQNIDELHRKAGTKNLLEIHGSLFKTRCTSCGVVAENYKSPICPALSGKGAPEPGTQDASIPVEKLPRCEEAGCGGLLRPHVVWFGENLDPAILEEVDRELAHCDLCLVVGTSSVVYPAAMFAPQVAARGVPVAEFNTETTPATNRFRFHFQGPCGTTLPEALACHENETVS
Summary of the method: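 GST-SIRT5 (370 nM) with 0.88 mM succinyl-lysine peptide and 0.8 mM β-NAD⁺ in 50 mM Hepes pH 8.0, 137 mM NaCl, 2.7 mM KCl, 1 mM MgCl₂, 1 mM DTT; 5 min at 37 °C. Stopped with 100 mM HCl/0.16 M acetic acid; C18 HPLC at 214 nm, turnover <10%; IC50 by Dixon plot.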

[5] = target: NAD-dependent protein deacylase sirtuin-6 (Homo sapiens, UniProt Q8N6T7); test: Inhibition of His6-tagged human SIRT6 demyristoylation activity using myristoyl-lysine substrate in presence of beta-NAD+ after 12 mins by reversed-phase HPLC analysis
Sequence of NAD-dependent protein deacylase sirtuin-6 (Q8N6T7 whole entry): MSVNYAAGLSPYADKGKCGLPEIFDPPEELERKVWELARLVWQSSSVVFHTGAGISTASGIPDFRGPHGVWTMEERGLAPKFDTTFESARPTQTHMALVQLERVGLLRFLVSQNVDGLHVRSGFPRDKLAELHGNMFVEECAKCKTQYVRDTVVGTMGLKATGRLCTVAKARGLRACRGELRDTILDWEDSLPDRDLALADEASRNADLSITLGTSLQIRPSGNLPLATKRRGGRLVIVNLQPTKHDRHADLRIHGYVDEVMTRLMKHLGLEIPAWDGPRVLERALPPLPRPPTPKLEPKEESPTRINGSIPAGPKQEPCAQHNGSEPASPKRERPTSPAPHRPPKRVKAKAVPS
Summary of the method: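 His₆-SIRT6 (313 nM) with 0.02 mM myristoyl-lysine peptide and 0.2 mM β-NAD⁺ in Hepes pH 8.0 buffer with NaCl, KCl, MgCl₂ and 1 mM DTT; 12 min at 37 °C. Acid quench, C18 HPLC at 214 nm, turnover <10%; IC50 from Dixon plots.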

[6] = target: T4, NAD-dependent protein deacetylase sirtuin-7 (Homo sapiens, UniProt Q9NRC8); test: Inhibition of tRNA-activated His6-tagged human SIRT7 deacetylation activity using acetyl-lysine as substrate in presence of beta-NAD+ after 30 mins by reversed-phase HPLC analysis
T4 sequence (Q9NRC8 whole entry): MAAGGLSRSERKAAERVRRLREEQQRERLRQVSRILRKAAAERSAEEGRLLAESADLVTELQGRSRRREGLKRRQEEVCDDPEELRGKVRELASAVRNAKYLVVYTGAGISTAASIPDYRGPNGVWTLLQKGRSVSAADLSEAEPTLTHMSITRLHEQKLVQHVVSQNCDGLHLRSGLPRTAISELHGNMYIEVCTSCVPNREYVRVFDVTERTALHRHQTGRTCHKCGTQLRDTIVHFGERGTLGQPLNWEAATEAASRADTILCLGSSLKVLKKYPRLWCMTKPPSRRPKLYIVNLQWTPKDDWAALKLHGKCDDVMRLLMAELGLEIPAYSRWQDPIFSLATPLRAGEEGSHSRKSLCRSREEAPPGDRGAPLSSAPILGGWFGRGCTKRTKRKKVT
Summary of the method: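 His₆-SIRT7 (570 nM) with yeast tRNA (3-fold molar excess over enzyme) and RNase inhibitor (~1 U/μL). Substrate: 1.8 mM H3 12-24 K18-acetyl peptide with 3 mM β-NAD⁺, in 50 mM Hepes pH 8.0, 150 mM NaCl, 1 mM DTT, no KCl or MgCl₂; 30 min at 37 °C. Acid quench, C18 HPLC at 214 nm; IC50 by Dixon plot.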

[7] = Enzymatic stability assessed as pronase (unknown origin)-mediated compound hydrolysis at pH 7.3 measured up to 30 mins by HPLC method; format: ADME, Homo sapiens; details: buffer, pH 7.3, 0.5 h
Summary of the method: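 Compound solution in water (160 μM) mixed 1:1 with Streptomyces griseus pronase (8 ng/μL) in 100 mM Tris·HCl pH 7.3 at 37 °C. Aliquots quenched with 1.0 M acetic acid at 0, 2.5, 5, 10, 20 and 30 min, then C18 RP-HPLC at 214 nm; mean of two measurements.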

[8] = target: T5, NAD-dependent protein deacetylase sirtuin-1 (Homo sapiens) (UniProt Q96EB6); test: Inhibition of SIRT1 deacetylation activity in human HCT116 cells assessed as increase in acetylated p53 K382 level by Western blot analysis; format: cell-based; details: HCT-116
T5 sequence (whole entry): T1 sequence (Q96EB6 whole entry)
Summary of the method: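 HCT116 cells (5 x 10⁵) in McCoy 5A with 10% FBS, treated 8 h at 37 °C at 0, 0.5, 2, 10, 50 and 100 μM final (water stock). Lysates run on SDS-PAGE, transferred to PVDF, probed with anti-acetyl-p53 K382 and anti-p53, HRP secondary, ECL detection.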

[9] = test system: MCF7; test: Antiproliferative activity against human MCF7 cells assessed as cell growth inhibition measured up to 72 hrs by MTT assay; format: functional, cell-based
Summary of the method: (§2)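 MCF-7 cells, 5 x 10³ per well, grown overnight in DMEM with 10% FBS, then exposed at 37 °C to 0, 5, 12.5, 25, 50 or 100 μM final (water stock) for 24, 48 or 72 h. Afterwards, PBS wash, MTT at 0.5 mg/mL final for 4 h at 37 °C, DMSO solubilization, absorbance at 568 nm; mean of five measurements.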

[10] = test system: SK-MEL-2; test: Antiproliferative activity against human SK-MEL-2 cells assessed as cell growth inhibition measured up to 72 hrs by MTT assay; format: functional, cell-based
Summary of the method: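 SK-MEL-2 melanoma cells, 5 x 10³ per well, grown overnight in MEM with 10% FBS, then exposed at 37 °C to 0, 5, 12.5, 25, 50 or 100 μM final (water stock) for 24, 48 or 72 h. Afterwards, PBS wash, MTT at 0.5 mg/mL final for 4 h at 37 °C, DMSO solubilization, A568 read; mean of five measurements.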

[11] = test system: MCF7; test: Antiproliferative activity against human MCF7 cells assessed as cell growth inhibition at 100 uM measured after 72 hrs by MTT assay relative to control; format: functional; details: MCF7, 72 h, read-out: GI; summary of the method: as §2

| SMILES | IC50 [1] [µM] | IC50 [2] [µM] | IC50 [3] [µM] | other results |
| --- | --- | --- | --- | --- |
| CSCC[C@@H]1NC(=O)[C@@H](NC(=O)[C@H](CCCCNC(C)=S)NC(=O)[C@H](CCCCN)NC(=O)[C@H](Cc2c[nH]cn2)NC(C)=O)Cc2ccc(cc2)OCCCCCCCNC1=O | 22.6 | 25.5 | 217 |  |
| CSCC[C@H](NC(=O)[C@H](CC(C)C)NC(=O)[C@H](CCCCNC(C)=S)NC(=O)[C@@H]1Cc2ccc(cc2)OCCCCCCCC(=O)N[C@@H](Cc2c[nH]cn2)C(=O)N1)C(N)=O | 0.673 | 1.33 |  |  |
| CSCC[C@@H]1NC(=O)[C@@H](NC(=O)[C@H](CCCCNC(C)=S)NC(=O)[C@H](CCCCN)NC(=O)[C@H](Cc2c[nH]cn2)NC(C)=O)Cc2ccc(cc2)OCCCCCCCCCCNC1=O | 56.7 | 17.9 | 13.1 |  |
| CSCC[C@@H]1NC(=O)[C@@H](NC(=O)[C@H](CCCCNC(C)=S)NC(=O)[C@H](CCCCN)NC(=O)[C@H](Cc2c[nH]cn2)NC(C)=O)Cc2ccc(cc2)OCCCNC1=O | 34.3 | 60.8 |  |  |
| CSCC[C@H](NC(=O)[C@H](CC(C)C)NC(=O)[C@H](CCCCNC(C)=S)NC(=O)[C@@H]1Cc2ccc(cc2)OCCCCCC(=O)N[C@@H](Cc2c[nH]cn2)C(=O)N1)C(N)=O | 0.646 | 1.03 |  |  |
| CSCC[C@@H]1NC(=O)[C@@H](NC(=O)[C@H](CCCCNC(C)=S)NC(=O)[C@@H]2Cc3ccc(cc3)OCCCC(=O)N[C@@H](Cc3c[nH]cn3)C(=O)N2)Cc2ccc(cc2)OCCCCCNC1=O | 0.54 | 0.253 | 0.72 | IC50 [4]: 443 µM; IC50 [5]: 390 µM; IC50 [6]: 78.9 µM; Stability [7]: Stable; inhibition [8]: Dose-dependent effect; Activity [9]: Dose-dependent effect; Activity [10]: Dose-dependent effect |
| CC/C(=C(\c1ccccc1)c1ccc(OCCN(C)C)cc1)c1ccccc1 [TAMOXIFEN] |  |  |  | inhibition of growth at 100 µM [11]: > 80% |
| CSCC[C@@H]1NC(=O)[C@@H](NC(=O)[C@H](CCCCNC(C)=S)NC(=O)[C@H](CCCCN)NC(=O)[C@H](Cc2c[nH]cn2)NC(C)=O)Cc2ccc(cc2)OCCCCCNC1=O | 13.6 | 115 |  |  |
| CSCC[C@H](NC(=O)[C@H](CC(C)C)NC(=O)[C@H](CCCCNC(C)=S)NC(=O)[C@@H]1Cc2ccc(cc2)OCCCC(=O)N[C@@H](Cc2c[nH]cn2)C(=O)N1)C(N)=O | 0.171 | 0.68 | 0.75 |  |
| CSCC[C@H](NC(=O)[C@H](CC(C)C)NC(=O)[C@H](CCCCNC(C)=S)NC(=O)[C@@H]1Cc2ccc(cc2)OCCCCCCCCCCC(=O)N[C@@H](Cc2c[nH]cn2)C(=O)N1)C(N)=O | 1.25 | 4.31 | 1.1 |  |
